{
  "source": "paper PMC11451940",
  "about": "(RSC Medicinal Chemistry, 2024)",
  "key": {"[1]": {"system": "A2780 cells (human ovarian carcinoma)", "experiment": "MTT in vitro cytotoxicity, A2780", "format": "cell-based", "method_in_brief": "(§1)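 MTT assay on ATCC human lines cultured per supplier instructions: A2780, A2780R, MCF-7, PC-3, A549, HOS and normal foetal fibroblast MRC-5. Exposure was 24 h for all lines; A2780 was also tested at 48 and 72 h. IC50 came from dose–response curves, given ± SD from triplicate experiments. Selectivity index = IC50(MRC-5)/IC50(A2780).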"}, "[2]": {"system": "A2780R cells (cisplatin-resistant ovarian carcinoma)", "experiment": "MTT in vitro cytotoxicity, A2780R", "format": "cell-based, human", "settings": "read-out: IC50 ± SD, A2780R", "method_in_brief": "as §1"}, "[3]": {"system": "MCF-7 cells (breast adenocarcinoma)", "experiment": "MTT in vitro cytotoxicity, MCF-7", "format": "cell-based, human", "settings": "read-out: IC50 ± SD, MCF-7", "method_in_brief": "as §1"}, "[4]": {"system": "PC-3 cells (prostate adenocarcinoma)", "experiment": "MTT in vitro cytotoxicity, PC-3", "format": "cell-based, human", "settings": "read-out: IC50 ± SD, PC-3", "method_in_brief": "as §1"}, "[5]": {"system": "A549 cells (lung adenocarcinoma)", "experiment": "MTT in vitro cytotoxicity, A549", "format": "cell-based, human", "settings": "read-out: IC50 ± SD, A549", "method_in_brief": "as §1"}, "[6]": {"system": "HOS cells (bone osteosarcoma)", "experiment": "MTT in vitro cytotoxicity, HOS", "format": "cell-based, human", "settings": "read-out: IC50 ± SD, HOS", "method_in_brief": "as §1"}, "[7]": {"system": "MRC-5 cells (human foetal fibroblasts)", "experiment": "MTT in vitro cytotoxicity, normal MRC-5", "format": "cell-based", "settings": "for IC50: read-out: IC50 ± SD, MRC-5", "method_in_brief": "as §1"}, "HeLa": {"system": "HeLa", "settings": "72 h of incubation; cited from earlier work"}, "PC3": {"system": "PC3", "settings": "72 h of incubation; cited from earlier work"}, "3T3": {"system": "3T3", "settings": "72 h of incubation; cited from earlier work"}, "HL60 cells": {"system": "HL60 cells", "settings": "read-out: IC50 on HL60 cells; 48 h of incubation; cited from earlier work"}, "[8]": {"settings": "read-out: IC50 ± SD, A2780, 72 h, 72 h incubation time, MTT"}},
  "note": "Values joined by “and” are separate entries in the source; they are usually repeats but may differ in a detail not shown here. Identical values can stand only once. Like-named read-outs stand apart in the source and are kept apart here.",
  "data": [
    {"compound": "N.N.[Cl][Pt][Cl]", "note": "[Cisplatin]", "values": [
      {"measurement": "IC50", "setting": "[1]; read-out: IC50 ± SD, A2780, 48 h, 48 h incubation time, MTT", "value": "6.5 ± 3.2", "unit": "µM"},
      {"measurement": "IC50", "setting": "[1]; [8]", "value": "3.7 ± 0.2", "unit": "µM"},
      {"measurement": "IC50", "setting": "[1]; read-out: IC50 ± SD, A2780, 24 h of incubation, MTT", "value": "15.2 µM and 15.4 µM"},
      {"measurement": "IC50", "setting": "[2]; 24 h of incubation, MTT", "value": "42.7 ± 3.8", "unit": "µM"},
      {"measurement": "IC50", "setting": "[3]; 24 h of incubation, MTT", "value": "37 ± 2.2", "unit": "µM"},
      {"measurement": "IC50", "setting": "[4]; 24 h of incubation, MTT", "value": "> 50", "unit": "µM"},
      {"measurement": "IC50", "setting": "[5]; 24 h of incubation, MTT", "value": "> 50", "unit": "µM"},
      {"measurement": "IC50", "setting": "[6]; 24 h of incubation, MTT", "value": "> 50", "unit": "µM"},
      {"measurement": "SI, selectivity index expressed as IC50(MRC-5)/IC50(A2780)", "setting": "[7]; 24 h of incubation", "value": 3.0},
      {"measurement": "SI, selectivity index expressed as IC50(MRC-5)/IC50(A2780)", "setting": "[7]; 24 h of incubation, listed as cisplatin", "value": "≈ 3"},
      {"measurement": "IC50", "setting": "[7]; 24 h of incubation, MTT, normal cells", "value": "46.1 ± 2.4", "unit": "µM"}
    ]},
    {"compound": "CC(C)=CCC1=C(O)C(=O)c2ccccc2C1=O", "note": "[Lapachol, 2-hydroxy-3-(3-methylbut-2-en-1-yl)naphthalene-1,4-dione]", "values": [
      {"measurement": "IC50", "setting": "[1]; Homo sapiens, A2780, 24 h, read-out: IC50 ± SD, A2780, 24 h of incubation, MTT", "value": "> 50", "unit": "µM"},
      {"measurement": "IC50", "setting": "[1]; [8]", "value": "6.4 ± 0.8", "unit": "µM"},
      {"measurement": "IC50", "setting": "[2]; Homo sapiens, 24 h", "value": "> 50", "unit": "µM"},
      {"measurement": "IC50", "setting": "[3]; Homo sapiens, MCF7, 24 h", "value": "> 50", "unit": "µM"},
      {"measurement": "IC50", "setting": "[4]; Homo sapiens, PC-3, 24 h", "value": "> 50", "unit": "µM"},
      {"measurement": "IC50", "setting": "[5]; Homo sapiens, A549, 24 h", "value": "> 50", "unit": "µM"},
      {"measurement": "IC50", "setting": "[6]; Homo sapiens, HOS, 24 h", "value": "> 50", "unit": "µM"},
      {"measurement": "IC50", "setting": "[7]; Homo sapiens, MRC5, 24 h", "value": "> 50", "unit": "µM"},
      {"measurement": "IC50 on HeLa", "setting": "HeLa", "value": 19.04, "unit": "µg/mL"},
      {"measurement": "IC50 on PC3", "setting": "PC3", "value": 20.51, "unit": "µg/mL"},
      {"measurement": "IC50 on 3T3", "setting": "3T3", "value": 6.15, "unit": "µg/mL"},
      {"measurement": "IC50", "setting": "HL60 cells", "value": 25, "unit": "µM"}
    ]}
  ]
}
